The RNAGym collection of RNA variant scans (doi:10.1126/science.aae0568)
This sample holds only a part of the variants without activity.

B1: tRNA (parent)
chain: GUUCCGUUGGCGUAAUGGUAACGCGUCUCCCUCCUAAGGAGAAGACUGCGGGUUCGAGUCCCGUACGGAACG

Variants of: B1
Assay: yeast fitness relative to wild type (ratio to wild type); higher = fitter; tRNA-Arg(CCU), competitive growth, 37 C, YPD
How it was run: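 A pool of Saccharomyces cerevisiae strains, each with a tRNA-Arg(CCU) gene variant at the native genomic locus, was competed in YPD at 37°C for 24 hours across six parallel replicates. The variants had been chemically synthesised at a 3% per-site mutation rate over 69 sites, and gene amplicons before and after competition were read by 100-nucleotide paired-end sequencing. Darwinian fitness relative to wild type rested on changes in genotype frequencies. Genotypes required ≥ 100 starting reads, and estimates < 0.5 were set to 0.5.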

Row | Variant | yeast fitness
1 | U19G A42U C55U | 0.692
2 | U19C A37C C62A U64C | ≤ 0.5
3 | A20C A37G A45C | ≤ 0.5
4 | U19G C27G | 0.776
5 | U19C C31A G50U C62G | ≤ 0.5
6 | U19G C31U U32A A45U A70U | ≤ 0.5
7 | U19G A70U | 1.02
8 | U19G A70C | 0.999
9 | U19A C27U | 1.02
10 | U19G A20U U53A G56A A65U | ≤ 0.5
11 | U19A C27U G44A | 0.781
12 | A20C A21G G67C | 0.712
13 | U19C G41C | 0.987
14 | U19C C27U C55G | 0.544
15 | U19G A21U C46U C66U | 0.532
16 | U19A C30G A36G A57U A65U | ≤ 0.5
17 | U19A C24G C61U | ≤ 0.5
18 | U19A C31U | 0.954
19 | A20C A40G A65G | 0.57
20 | U19G C24G U28C | 0.681
21 | U19G A43C U53C C55G G67C A69C | ≤ 0.5
22 | U19G G52C C62A | ≤ 0.5
23 | A20C A40G C60G | ≤ 0.5
24 | A20C A37C G41C G51C | ≤ 0.5

Row | Variant | yeast fitness
25 | U19G C30U C55U A57G | ≤ 0.5
26 | U19G A42C A43C | 0.951
27 | U19A G25C C33A A37G C55U | ≤ 0.5
28 | U19C G48A G58C C61A | ≤ 0.5
29 | U19G U26A U28C | ≤ 0.5
30 | U19C A20U A42C A65C A69U | ≤ 0.5
31 | U19C C27U C29G C34A A42C G58A A65G | ≤ 0.5
32 | U19A U59A | 0.845
33 | U19A U59G | 0.793
34 | U19A C27U A43U C55U | ≤ 0.5
35 | U19C G23C U53C | 0.562
36 | U19C A37C A45C C46A | 0.897
37 | U19C C29G C61U C66A | ≤ 0.5
38 | U19A C27U C55U | 0.572
39 | U19C G44C G58A A65G | 0.987
40 | U19C G63A | 0.918
41 | U19C C31A G50U C62G G63A | ≤ 0.5
42 | U19C A20U C27G G52C | ≤ 0.5
43 | U19A U26C C49G C66G | ≤ 0.5
44 | U19A C49G U59C C60G C62G | ≤ 0.5
45 | A20C A40U A65U G67C | ≤ 0.5
46 | U19C G23C C61G | ≤ 0.5
47 | U19C C24A G58A | ≤ 0.5
48 | U19A C24U C29A U54A | ≤ 0.5

Row | Variant | yeast fitness
49 | U19A U26A C29A C46G U54A | 0.603
50 | U19C U28C G48C A70C | ≤ 0.5
51 | U19G A20U C27G | ≤ 0.5
52 | U19G A20U C27A | 0.587
53 | U19C G56A | 0.91
54 | U19A C31G G38C A40C G56A | 0.569
55 | U19G A20U C27G G58A | 0.527
56 | U19C C22U U32G C34U A40G A57U A70U | ≤ 0.5
57 | A20C A21G A45U G67C | 0.61
58 | U19A G39C A69U | 0.574
59 | U19G C24A C30U | ≤ 0.5
60 | U19G A20C U26C G41A G63A C66U | ≤ 0.5
61 | U19G C27G A65C C66G | 0.907
62 | U19A C62U | 0.931
63 | U19A C24U G38A U54C C62U C66A | ≤ 0.5
64 | U19C G38A G41A | 0.577
65 | U19A G25C C33A A37G G68A | ≤ 0.5
66 | A20C A36G G48A G50C | ≤ 0.5
67 | A20C A42U | 0.782
68 | U19G A21G | 1.05
69 | U19A C30G G39C U53C C55A | ≤ 0.5
70 | U19A C29G C46A G68C | ≤ 0.5
71 | U19G G50U G58A C66U | 0.541
72 | A20C A21U A42U | ≤ 0.5

Row | Variant | yeast fitness
73 | U19G A69C | 0.856
74 | U19G A69U | 0.892
75 | U19C C24U A70U | 0.849
76 | U19C C24U A70C | 0.755
77 | U19A C46U A57C A70C | ≤ 0.5
78 | U19A G25A A37U A42G C55U | ≤ 0.5
79 | A20C A57G G63A | 0.558
80 | U19A C30G A36G C61G | ≤ 0.5
81 | U19C U26G | 0.815
82 | U19C U26C | 0.928
83 | U19G C33G U47A | 0.542
84 | U19A U35A A37G A43U A45C | ≤ 0.5
85 | U19G C55U | 0.762
86 | A20C A37C C66U | ≤ 0.5
87 | U19G A57G C66U | ≤ 0.5
88 | U19G A20U A69U | 0.86
89 | A20C A43U A69C | 0.605
90 | A20C A21C C61A G67C | ≤ 0.5
91 | U19C C49A G68C | ≤ 0.5
92 | U19G C22U C31U A40U G67A | 0.637
93 | A20C A21G A69C | 0.825
94 | U19C A45G C62U | 0.953
95 | U19G G68C | 0.802
96 | U19A C24G G38A G58C C60U C62U C66U | ≤ 0.5

Row | Variant | yeast fitness
97 | U19G C49U | 0.859
98 | A20C A36U U53A | ≤ 0.5
99 | U19C C61U | 0.925
100 | U19G C62U | 0.857
101 | U19A C30A A45U G50C | 0.62
102 | U19C U28C C46A A70C | 0.545
103 | U19G U28A | 0.613
104 | U19G A37G | 0.76
105 | U19A C55U | 0.694
106 | U19G A20U G52A | 0.698
107 | U19A C31G A70U | 0.919
108 | U19A U32A A36G | ≤ 0.5
109 | U19A C24U A69U | 0.746
110 | U19A C24G G25A C46G G52A A65C | ≤ 0.5
111 | U19C C31G A65U | 0.596
112 | U19G G63C A69U | ≤ 0.5
113 | U19G C27U A42C | ≤ 0.5
114 | U19C U53C | 0.694
115 | U19A G52C | 0.656
116 | U19A U26C C30A G67U | ≤ 0.5
117 | U19A C66G | 0.686
118 | U19A C66A | 0.607
119 | U19A C66U | 0.996
120 | U19C G38C C62G | ≤ 0.5

Row | Variant | yeast fitness
121 | U19C C24G A37U U47A C66A | ≤ 0.5
122 | U19C C60U C62U A69G | ≤ 0.5
123 | U19C G48A G50A | 0.693
124 | A20C | 1.01
125 | U19C C29U | 0.948
126 | U19C C29G | 0.578
127 | U19C A21U A69U | 0.691
128 | A20C A40G | 0.647
129 | U19A G48A | 1.05
130 | U19C C29G A40C | ≤ 0.5
131 | U19C C55A C66A | ≤ 0.5
132 | U19A G48A A69U | 0.966
133 | U19C C24U C31G U35A C61A A69C | ≤ 0.5
134 | U19C C22A C55G C62U | ≤ 0.5
135 | U19C A37U C66G | ≤ 0.5
136 | U19C A36U A70U | ≤ 0.5
137 | U19A G44A A69C | 0.685
138 | U19G C33G A37C C49G | ≤ 0.5
139 | U19G C24A A40C A45U | ≤ 0.5
140 | U19A C60G A70C | 0.502
141 | A20C A36U G39C | 0.618
142 | U19C C33A C34G | ≤ 0.5
143 | U19G G38C | 0.637
144 | A20C A36C G41C G67C A69G | ≤ 0.5

Row | Variant | yeast fitness
145 | A20C A43C | 0.816
146 | U19C A20C A43G C46A C55U A57U C61U | 0.592
147 | U19C U28C C29G A57U | ≤ 0.5
148 | U19C C29G U54A A65C | ≤ 0.5
149 | A20C A21U C27G U32C U35G | ≤ 0.5
150 | U19C C31U C34U A57C | ≤ 0.5
151 | U19A G23C C30A A36G C60U | ≤ 0.5
152 | U19A G41A A42G G58U G63C | ≤ 0.5
153 | U19C A37G C49U A69C | 0.51
154 | U19A C30G | 0.671
155 | U19A U28A U53G | ≤ 0.5
156 | U19G C22U A37G C66U A69U | 0.61
157 | U19A C24U G38A U54C C55U C66A | ≤ 0.5
158 | A20C C22G C29A C55G G56C | ≤ 0.5
159 | U19C A20G A37G | ≤ 0.5
160 | A20C A37C A43G C62U | ≤ 0.5
161 | U19C C27G U47A | ≤ 0.5
162 | U19C G50A C55A G63A C66A | ≤ 0.5
163 | U19C A21U | 0.846
164 | U19C A21C | 1.12
165 | U19C A42U | 1.12
166 | U19C A43U C62A | 0.628
167 | U19C G44C A69U | 0.762
